# Bioassay records as filed in PubChem.
# In the library only some 2.8% were active in any assay of this set; here they are far more common.
# NPY-Y1 antag – antagonists of human neuropeptide Y receptor Y1. P25929. HEK293-CNG Y1 cells, membrane potential fluorescence; NPY at EC95, then isoproterenol. inhibition, % at 3.6 µM. hit rate 1% among 200,000;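 active means inhibition above the campaign mean inhibition of all tested compounds plus 3 SD, cut at about 20% in these data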;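 further: 0% = DMSO wells given NPY plus isoproterenol and 100% = isoproterenol alone without NPY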
#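 Material: HEK293 Y1/CNG channel cell line | Also added: NPY (25 nM), isoproterenol (1 µM), Ro 20-1724 (25 µM) | Compound: One concentration, 3.6 µM, in 0.4% DMSO | Schedule: 3 h dye uptake, 1 h room-temperature compound, 45 min post-isoproterenol | Signal: Membrane-potential fluorescent dye readout | Read-out: % inhibition of NPY effect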
# NPY-Y2 antag – NPY-Y2 (human) receptor antagonism; hit rate 0.99% among 140,000; NPY-Y2 expressing cells, antagonist mode; P49146; inhibition, % at 2.7 µM; in the data active means inhibition above about 17%;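 further: 0% = vehicle with agonist challenge and 100% = reference antagonist with challenge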
# Target sequence (P49146 whole entry, looked up): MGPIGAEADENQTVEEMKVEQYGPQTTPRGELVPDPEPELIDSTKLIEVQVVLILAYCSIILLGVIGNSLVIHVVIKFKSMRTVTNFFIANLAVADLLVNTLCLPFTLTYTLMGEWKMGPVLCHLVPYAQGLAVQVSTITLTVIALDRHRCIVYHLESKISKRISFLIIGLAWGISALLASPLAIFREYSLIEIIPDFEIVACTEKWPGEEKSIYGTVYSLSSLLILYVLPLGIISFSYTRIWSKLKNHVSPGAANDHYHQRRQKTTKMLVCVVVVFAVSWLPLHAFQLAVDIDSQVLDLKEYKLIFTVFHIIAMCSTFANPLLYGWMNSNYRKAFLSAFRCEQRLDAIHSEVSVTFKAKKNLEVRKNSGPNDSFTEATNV
# EP2 modulator – EP2 receptor (human) modulation; P43116; EP2-expressing cells, cAMP HTRF FRET, PGE2 co-stimulation; induction, % at 25 µM; hit rate 0.83% among 260,000;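 active means compounds whose cAMP rise, as percent of the full-agonist control response, exceeds 60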;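 further: rat C6 glioma line stably carrying human EP2 under a CMV promoter; the protocol text gives 20 µM as final concentration; 100% = response of wells given 1 µM PGE2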
# Target sequence (P43116 whole entry, looked up): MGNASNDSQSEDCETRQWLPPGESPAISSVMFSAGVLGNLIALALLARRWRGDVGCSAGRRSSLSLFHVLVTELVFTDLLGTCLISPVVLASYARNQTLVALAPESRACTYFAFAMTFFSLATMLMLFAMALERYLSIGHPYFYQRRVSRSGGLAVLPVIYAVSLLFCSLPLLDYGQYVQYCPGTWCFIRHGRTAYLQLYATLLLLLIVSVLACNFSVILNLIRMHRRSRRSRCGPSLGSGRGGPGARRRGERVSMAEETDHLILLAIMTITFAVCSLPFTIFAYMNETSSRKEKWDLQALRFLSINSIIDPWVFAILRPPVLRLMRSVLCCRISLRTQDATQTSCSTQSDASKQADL
# EP2 antag – blocks the human prostaglandin E2 receptor EP2; C6 glioma cells expressing human EP2, cAMP TR-FRET; cells stimulated with saturating PGE2; P43116; hit rate 0.52% among 260,000; inhibition, % at 25 µM;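 active means percent inhibition above 40 after rounding to a whole number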;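 further: rat C6 glioma host cells with rolipram phosphodiesterase inhibitor present; the protocol text gives 20 µM as final concentration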
# NPY-Y1 PAM-ag – potentiates or activates human NPY-Y1 receptor | hit rate 0.37% among 220,000 | P25929 | activation, % at 3.6 µM | NPY-Y1 expressing cells, potentiator/agonist activation; in the data active means activation above about 33%, passing the limit was not always enough;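 further: cells stimulated with NPY at EC10 then isoproterenol at EC100; 0% = low agonist plus stimulus and 100% = saturating agonist plus stimulus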
# NPY2 pot ag – human NPY-Y2 potentiation or agonism, primary screen; AID 1359; cells expressing NPY-Y2, potentiator/agonist read-out; activation, % at 3.6 µM; hit rate 0.45% among 220,000; P49146; in the data active means activation above about 27%;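 further: cells stimulated with NPY near EC25 plus isoproterenol at EC100; 0% = vehicle plus submaximal agonist and 100% = vehicle plus saturating agonist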
# NPY1 antag ctr – counter-screen for NPY-Y2 antagonists: human NPY-Y1 antagonism. shares compounds with NPY-Y2 antag. cell-based NPY-Y1 antagonism counterscreen. hit rate 19% among 710. inhibition, % at 3.6 µM; in the data active means inhibition above about 20%;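 further: cells challenged with NPY then isoproterenol with cAMP sensed through a CNG channel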
# NPY2 antag conf – human NPY-Y2 antagonism, confirmation. shares compounds with NPY-Y2 antag. HEK293 NPY-Y2 CNG channel, membrane potential fluorescence. inhibition, % at 2.8 µM. hit rate 32% among 710. AID 1257;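 active means mean inhibition of triplicate wells above the hit cutoff set in the primary screen, cut at about 17% in these data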;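 further: 0% = DMSO with NPY challenge and 100% = BIIE0246 high control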
# Numbers without * were called inactive; nt = not tested or not shown; ! = not confirmed by another sample.
SMILES,NPY-Y1 antag,NPY-Y2 antag,EP2 modulator,EP2 antag,NPY-Y1 PAM-ag,NPY2 pot ag,NPY1 antag ctr,NPY2 antag conf
Cc1cccc(C)c1NC(=O)CSc1nc2cc3c(cc2cc1C#N)OCCO3,nt,nt,9.9,19.2,nt,nt,nt,nt
COC(=O)c1sc2ncn(CC(=O)NC3CCCCC3)c(=O)c2c1C,nt,nt,-5.4,9.4,nt,nt,nt,nt
Cc1ccc(N2C(=O)CSC2c2ccc3c(c2)OCO3)cc1 (centres undefined),0.5,18.0*,-4.0,nt,-0.8,1.3,1.9,1.9
Cc1nn(C(C)(C)C)c(OC(=O)c2ccc(Br)o2)c1Sc1ccccc1,6.2,18.0*,18.5,2.0,7.8,9.9,5.4,16.2
CCCCN1C2=NCCCN2c2cc(C)c(C)cc21,13.0,21.7*,-3.3,nt,-13.1,-5.6,10.8,5.8
N#Cc1ccsc1NC(=O)c1cccc([N+](=O)[O-])c1,1.7,nt,-76.7,6.1,-10.7,5.2,nt,nt
N#Cc1ccc(-c2cccnc2)nc1SCc1ccc(Cl)c(Cl)c1,3.6,27.2*,29.1,1.6,2.5,10.5,19.5,21.3*
CCC(C(=O)NC(c1ccc(F)c(F)c1)c1nccn1C)c1ccccc1 (centres undefined),nt,nt,27.7,6.3,nt,nt,nt,nt
Cc1ccc(C)c(NS(=O)(=O)c2cc(C(=O)Nc3ccccc3-c3ccccc3)ccc2Cl)c1,0.9,68.8*,15.2,3.6,2.8,-32.8,2.2,103.2*
CNC(=S)N(Cc1cc2cc(C)cc(C)c2[nH]c1=O)CC1CCCO1 (centres undefined),nt,nt,-11.1,10.3,nt,nt,nt,nt
O=C(Nc1cccn(Cc2c(Cl)cccc2Cl)c1=O)c1c(Cl)cccc1Cl,9.1,20.2*,29.9,9.6,4.0,10.9,12.2,8.8
O=C(CSc1nc2ccccc2s1)NCCOc1ccc(Cl)cc1,15.0,19.8*,-24.2,2.0,-49.1,-40.9,12.2,13.5
COc1cccc(C2C(C(N)=O)=C(C)Nc3nc(-c4ccccc4Cl)nn32)c1 (centres undefined),-2.9,20.1*,17.2,6.0,5.9,11.0,-1.6,1.1
Cc1ccc(-c2cc(C(F)F)n3ncc(C(=O)N4CCN(c5ccccn5)CC4)c3n2)cc1,6.2,19.9*,-21.1,11.0,-27.8,-7.3,19.1,16.9
CCCCNC(=O)c1onc(CSc2ccc(F)c(F)c2)c1C(=O)O,13.6,22.9*,31.5,14.7,-8.6,-19.1,13.7,11.7
CC(C)OC(=O)c1ccc(NC(=O)c2cccs2)cc1,nt,nt,-28.8,5.5,nt,nt,nt,nt
CSc1ccc(Cl)c(C(=O)NCCOc2cc(C)ccc2C(C)C)c1,0.4,17.1*,5.5,-3.5,-15.6,-35.8,5.5,7.0
CCOc1ccc2nc(SCC(=O)Nc3ccc(N(C)C)cc3)c(C#N)cc2c1,nt,nt,-36.2,6.9,nt,nt,nt,nt
CCn1c(SCC(=O)NCc2ccco2)nnc1C(C)C,-4.6,23.1*,13.2,3.2,15.7,9.1,0.3,1.3
COc1cc(OC)cc(C(=O)N2CCC(C(=O)NC(C)(C)C)CC2)c1,nt,nt,-7.5,11.3,nt,nt,nt,nt
CCc1cccc(CC)c1NC(=O)c1ccccc1CCc1ccccc1,2.0,18.7*,23.4,7.8,-48.4,-6.2,28.2*,16.9
CC(=O)N1c2ccc(NC(=O)c3ccc(-n4cnnc4)cc3Cl)cc2CC1C (centres undefined),nt,nt,-5.3,12.5,nt,nt,nt,nt
CN(C)CCCn1c(SCC(=O)N2c3ccccc3Sc3ccccc32)nc2ccccc2c1=O,14.8,38.8*,-1.9,17.1,-71.0,-20.9,42.5*,77.3*
O=C(O)CSc1nc(-c2ccc(F)cc2)cc(C(F)(F)F)n1,nt,nt,57.5,7.7,nt,nt,nt,nt
COc1ccc(-n2c(CNc3ccccc3Cl)nnc2SCC(=O)OC(C)C)cc1,nt,nt,21.6,10.6,nt,nt,nt,nt
SMILES,NPY-Y1 antag,NPY-Y2 antag,EP2 modulator,EP2 antag,NPY-Y1 PAM-ag,NPY2 pot ag,NPY1 antag ctr,NPY2 antag conf
O=C(Nc1ccccc1F)N(Cc1nc2ccccc2c(=O)[nH]1)Cc1cccs1,nt,nt,26.7,9.4,nt,nt,nt,nt
c1ccc(-c2noc(CN3CCN(c4ccccc4)CC3)n2)cc1,7.4,5.9,-16.7,8.9,-18.4,-3.3,nt,nt
Cc1ccc(C2C3=C(CC(C)(C)CC3=O)Nc3n[nH]c(C)c32)cc1 (centres undefined),-8.0,0.3,17.8,20.7,16.0,-0.1,nt,nt
CC(C)c1ccccc1NC(=O)COC(=O)c1c2c(nc3ccccc13)CCN(Cc1ccccc1)C2,18.3,18.7*,-25.5,13.6,-18.0,-6.3,17.0,9.2
O=[N+]([O-])c1cnn(C2=CNCCN=C2)c1,nt,nt,3.2,10.5,nt,nt,nt,nt
Cc1cccc(CSC2=NCCN2C(=O)c2ccc(Br)o2)c1,13.2,19.6*,27.1,15.5,-18.1,-16.7,16.8,30.5*
CCC(C)N(C(=O)COC(=O)/C=C/c1ccc(O)c(OC)c1)C1CCS(=O)(=O)C1 (centres undefined),4.0,18.3*,-4.0,4.9,9.0,-1.3,0.7,0.4
COc1ccc(C2(NC(=O)c3cccc(N4CCCC4=O)c3)CCCCC2)cc1,nt,nt,-45.0,6.7,nt,nt,nt,nt
O=C(Nc1ccccc1C(=O)Nc1ccc2ccccc2c1)c1cccs1,nt,nt,27.7,10.5,nt,nt,nt,nt
Cc1c(NC(=O)c2ccc(COc3ccc4ccccc4c3)o2)c(=O)n(-c2ccccc2)n1C,8.0,18.1*,-8.7,3.8,-10.6,-4.3,14.5,8.9
Cc1ccc2cc(C(c3nnnn3C(C)(C)C)N(Cc3ccco3)Cc3cccs3)c(=O)[nH]c2c1 (centres undefined),nt,nt,19.2,14.0,nt,nt,nt,nt
CC(C)C(OC(=O)CN1C(=O)COc2ccccc21)C(=O)NC1CCCC1 (centres undefined),16.9,18.2*,22.5,8.2,-4.5,-1.2,9.8,6.6
Cc1ccc(-c2nnc(N3CCOCC3)c3ccccc23)cc1S(=O)(=O)NCC1CCCO1 (centres undefined),4.6,1.6,13.2,21.2,-0.6,0.1,nt,nt
CCOC(=O)c1c(C)n(C)c2cc(Br)c(OC)cc12,8.2,nt,57.3,5.4,-14.1,-8.9,nt,nt
CCCS(=O)(=O)N1CCN(Cc2ccc(OCC)c(OC)c2)CC1,nt,nt,-17.2,2.8,nt,nt,nt,nt
CCC(=O)Nc1cc(NC(=O)CSc2nnc3c4c(C)c(C)sc4nc(C(C)C)n23)ccc1C,nt,nt,4.5,11.5,nt,nt,nt,nt
CC1(C)CC2CC(C)(CN2C(=O)COc2cccc3ccccc23)C1 (centres undefined),6.1,17.3*,-23.1,28.2,-7.6,14.2,5.1,5.9
